Compound activity deposited in PubChem by The Scripps Research Institute Molecular Screening Center.
HCV NS3 hel inh: inhibitors of Hepatitis C virus NS3 helicase | 290,000 compounds, 0.56% hits | inhibition, % at 10.9 µM | NS3 helicase DNA unwinding, Cy5 molecular beacon fluorescence;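 active = inhibition above the mean of all tested compounds plus 3 SD, set per campaign, cut at about 35% in these data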;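 note: 0% = DMSO wells and 100% = thioflavine S control wells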
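Test system: hepatitis C virus NS3 helicase domain fragment enzyme. Also added: annealed dual-labelled DNA beacon duplex, ATP-started. Timing: 60 min unwinding reaction at 25 °C after ATP addition. Technique: Cy5 fluorescence. Measure: % inhibition of unwinding.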
TAAR1 antagonist: human TAAR1 antagonism. 360,000 compounds, 1.5% hits. AID 624466. CHO RD-HGA16 TAAR1, Fluo-8 calcium fluorescence, antagonist. inhibition, % at 3 µM;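 active = inhibition above a per-plate cutoff, the mean inhibition of test compounds on that plate plus 3 SD, cut at about 49% in these data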;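 note: 0% = DMSO plus EC80 beta-PEA response and 100% = DMSO alone without agonist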
Target sequence (Q96RJ0 whole entry, looked up): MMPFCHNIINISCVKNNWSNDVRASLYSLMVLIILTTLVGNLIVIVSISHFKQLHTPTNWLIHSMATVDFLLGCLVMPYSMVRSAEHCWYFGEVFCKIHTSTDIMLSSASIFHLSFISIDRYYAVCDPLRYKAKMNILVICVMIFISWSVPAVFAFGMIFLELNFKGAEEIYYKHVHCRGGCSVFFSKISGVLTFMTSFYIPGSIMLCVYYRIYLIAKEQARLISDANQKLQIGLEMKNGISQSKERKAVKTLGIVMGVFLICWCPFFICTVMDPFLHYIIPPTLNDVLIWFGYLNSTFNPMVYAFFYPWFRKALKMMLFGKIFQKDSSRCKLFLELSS
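Test system: hTAAR1-expressing CHO RD-HGA16 cells, Gα16-coupled; Probe or stimulus: EC80 β-phenethylamine stimulus; Compound dosing: single nominal final test compound concentration of 3 µM; Timing: 140 s kinetic read after compound, 140 s after agonist; Signal: Fluo-8 calcium-sensitive fluorescence; Measure: % inhibition of agonist calcium response; Controls: DMSO and EC80 PEA controls.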
rCAG RNA binder: binds r(CAG) RNA repeats. r(CAG) RNA repeat, TO-PRO-1 dye displacement fluorescence. inhibition, % at 3 µM. 370,000 compounds, 1.3% hits;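 active = inhibition above the plate cutoff, the mean of all test compounds on that plate plus 3 SD, cut at about 35% in these data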;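 note: 0% = DMSO alone and 100% = 100 µM mitoxantrone as full dye displacement; higher means more dye released from RNA so lower well fluorescence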
core dimer inh: blocks dimerization of HCV core protein; TR-FRET GST/Flag-core106 dimerization, 1536-well; inhibition, % at 5 µM; 300,000 compounds, 0.33% hits; AID 1899;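 active = inhibition above the mean of all tested compounds plus 3 SD, set per screening campaign, cut at about 45% in these data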
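System: GST/Flag-tagged HCV core106 proteins. Incubation: compound-protein-antibody incubation 4 h at 22.5 °C. Technique: HTRF with 340 nm excitation, 617/671 nm emission. Medium: KF-containing HEPES buffer, pH 7.45, DTT, CHAPS, BSA. Read-out: inhibition (%) from 671 over 617 nm ratio. Also added: Eu(K)-anti-GST 90 ng/mL plus XL665-anti-Flag 1 µg/mL.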
TAAR1 agonist: agonists of human TAAR1; Q96RJ0; CHO RD-HGA16 TAAR1, Fluo-8 calcium fluorescence; vehicle wells 0%, saturating PEA agonist 100%; activation, % at 3 µM; 360,000 compounds, 0.99% hits; AID 624467;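 active = activation above the mean activation of all test compounds in the run plus 3 SD, cut at about 38% in these data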
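System: CHO RD-HGA16 cells carrying human TAAR1 plus Gα16; Incubation: 17-24 h seeding, 75 min 37 °C dye, 30 min RT; Measured by: Fluo-8 fluorescence, 5 s baseline then 140 s kinetic read; Control set: DMSO and PEA EC100; Replication: single well for each compound.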
TAAR1 nonsel count: counter-screen for TAAR1 antagonists: nonselective antagonists. shares compounds with TAAR1 antagonist. counterscreen cell line, calcium fluorescence, antagonist mode. 2,400 compounds, 77% hits. inhibition, % at 3 µM; in the data active = inhibition above about 22%;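 note: CHO-Ga16 host cells stimulated with ATP at an EC80 level; 0% = agonist EC80 plus vehicle and 100% = vehicle without agonist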
TAAR1 antag conf: human TAAR1 antagonism, confirmed; inhibition, % at 3 µM; 2,400 compounds, 40% hits; TAAR1-expressing cells, fluorescence antagonist read-out; AID 651785; shares compounds with TAAR1 antagonist; in the data active = inhibition above about 49%;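 note: CHO-Ga16 host cells challenged with agonist PEA near its EC80; 0% = agonist at EC80 plus vehicle and 100% = vehicle with no agonist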
Ga16 nonsel ag: nonselective Ga16 agonism, counter-screen | shares compounds with TAAR1 antagonist | Ga16-expressing cells, calcium fluorescence, agonist counterscreen | activation, % at 3 µM | 2,400 compounds, 18% hits; in the data active = activation above about 12%;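 note: 0% = vehicle wells and 100% = saturating stimulus response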
TAAR1 ag count: TAAR1 agonism, antagonist counter-screen | activation, % at 3 µM | AID 651955 | shares compounds with TAAR1 antagonist | hTAAR1 cell line, fluorescence activation, agonist mode | 2,400 compounds, 2% hits; in the data active = activation above about 37%;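 note: CHO cells stably expressing TAAR1 with calcium dye readout; 0% = DMSO vehicle and 100% = full agonist response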
The depositor's hits bear a star. Most compounds without a hit are left out; they make up all but 3.7% or so of the library.

O=C(O)c1cc(S(=O)(=O)O)ccc1O was read as HCV NS3 hel inh -15.4, TAAR1 antagonist -1.4, rCAG RNA binder 0.0, core dimer inh -6.9 and TAAR1 agonist 0.7.
CC(=O)N1CCN(c2ccc(NC(=O)c3ccc(C(C)(C)C)cc3)cc2)CC1 was read as HCV NS3 hel inh 5.2, TAAR1 antagonist 62.1*, rCAG RNA binder -6.2, core dimer inh -1.6, TAAR1 agonist 26.8, TAAR1 nonsel count 28.6*, TAAR1 antag conf 45.6, Ga16 nonsel ag 9.2 and TAAR1 ag count 9.9.
Screening COc1ccc(-c2nn(CCC(=O)O)cc2/C=C/C(=O)O)cc1[N+](=O)[O-] returned HCV NS3 hel inh -1.5, TAAR1 antagonist 0.0, rCAG RNA binder 4.4, core dimer inh 6.1 and TAAR1 agonist -0.2.
COc1ccccc1N(C)S(=O)(=O)c1ccc(C(=O)OCC(=O)NCc2cccs2)cc1 was read as HCV NS3 hel inh 9.3, TAAR1 antagonist 83.1*, rCAG RNA binder 1.1, core dimer inh -0.7, TAAR1 agonist 14.8, TAAR1 nonsel count 38.0*, TAAR1 antag conf 61.8*, Ga16 nonsel ag 10.4 and TAAR1 ag count 13.3.
`Cc1nn(-c2ccccn2)c2nc(-c3cccs3)cc(C(=O)NCc3ccco3)c12` gave HCV NS3 hel inh 10.6, TAAR1 antagonist 60.2*, rCAG RNA binder 11.8, core dimer inh 18.2, TAAR1 agonist 14.4, TAAR1 nonsel count 31.8*, TAAR1 antag conf 48.8*, Ga16 nonsel ag 5.3 and TAAR1 ag count 4.2.
`CCS(=O)(=O)N1Cc2ccccc2CC1C(=O)Nc1nnc(SCc2ccc(C#N)cc2)s1` (configuration not stated) gave HCV NS3 hel inh 11.9, TAAR1 antagonist 67.7*, rCAG RNA binder 12.2, core dimer inh 36.5, TAAR1 agonist 25.6, TAAR1 nonsel count 33.8*, TAAR1 antag conf 56.4*, Ga16 nonsel ag 12.1* and TAAR1 ag count 13.1.
`COc1ccccc1N(C)S(=O)(=O)c1ccc(C(=O)N(C)Cc2ccc(OC(F)F)cc2)cc1` gave TAAR1 antagonist 84.6*, rCAG RNA binder -3.7, TAAR1 agonist 14.8, TAAR1 nonsel count 44.7*, TAAR1 antag conf 74.0*, Ga16 nonsel ag 13.0* and TAAR1 ag count 10.6.
`CCCS(=O)(=O)c1c(S(=O)(=O)CCC)c2c3ccccc3ccn2c1C(=O)OC` gave HCV NS3 hel inh -5.6, TAAR1 antagonist 48.7*, rCAG RNA binder 3.8, core dimer inh 7.8, TAAR1 agonist 9.1, TAAR1 nonsel count 16.4, TAAR1 antag conf 31.5, Ga16 nonsel ag 5.5 and TAAR1 ag count 4.5.
`COc1ccc(N(Cc2cc3ccccc3[nH]c2=O)S(=O)(=O)c2ccccc2)cc1` gave HCV NS3 hel inh -21.1, TAAR1 antagonist 33.0, rCAG RNA binder 9.6, core dimer inh 2.1 and TAAR1 agonist 3.4.
Screening O=c1c2ccccc2nc(COc2ccccc2)n1/N=C/c1ccc(O)cc1O returned HCV NS3 hel inh -3.1, TAAR1 antagonist 78.7*, rCAG RNA binder 10.9, core dimer inh -2.7, TAAR1 agonist 11.8, TAAR1 nonsel count 31.6*, TAAR1 antag conf 60.8*, Ga16 nonsel ag 8.1 and TAAR1 ag count 7.8.
Cc1ccccc1CSc1nnc(NC(=O)C2COc3ccccc3O2)s1 (configuration not stated) was read as HCV NS3 hel inh 12.9, TAAR1 antagonist -7.9, rCAG RNA binder 24.0, core dimer inh 3.2 and TAAR1 agonist 7.2.
Screening CC(C)c1ccc(NC(=O)Nc2nc(C(N)C(C)C)cs2)cc1 (configuration not stated) returned TAAR1 antagonist 27.9, rCAG RNA binder 31.0 and TAAR1 agonist 29.1.
`O=C(NCCC1=CCCCC1)c1cnc2n(c1=O)CCS2` gave HCV NS3 hel inh 0.1, TAAR1 antagonist 14.9, rCAG RNA binder -2.6, core dimer inh -3.3 and TAAR1 agonist 11.1.
For CCCOc1ccc(CCc2n[nH]c(=S)n2-c2ccccc2)cc1 the results were HCV NS3 hel inh 12.7, TAAR1 antagonist -5.5, rCAG RNA binder 1.5, core dimer inh 5.4 and TAAR1 agonist 1.9.
For CC1=C(C(=O)Nc2cc(C(=O)N3CCN(c4cccc(C)c4C)CC3)ccc2C)SCCO1 the results were HCV NS3 hel inh -6.1, TAAR1 antagonist 61.8*, rCAG RNA binder -7.7, core dimer inh 15.1, TAAR1 agonist 6.5, TAAR1 nonsel count 34.0*, TAAR1 antag conf 45.8, Ga16 nonsel ag 5.2 and TAAR1 ag count 4.0.
Screening C/C(=N\NC(=O)C1(C)CC1(Br)Br)c1cccc(NC(=O)c2ccc(C)o2)c1 (configuration not stated) returned HCV NS3 hel inh -3.3, TAAR1 antagonist 84.8*, rCAG RNA binder -2.6, core dimer inh 10.4, TAAR1 agonist 12.5, TAAR1 nonsel count 25.7*, TAAR1 antag conf 72.5*, Ga16 nonsel ag 11.2 and TAAR1 ag count 39.4*.
Screening COc1cccc(NC(=O)Nc2ccc(C(C)(C)C)cc2)c1 returned HCV NS3 hel inh -4.6, TAAR1 antagonist 86.9*, rCAG RNA binder 3.1, TAAR1 agonist 13.2, TAAR1 nonsel count 51.3*, TAAR1 antag conf 75.8*, Ga16 nonsel ag 14.5* and TAAR1 ag count 13.1.
`CCOC(=O)C1=C(C)NC(C)=C(C(=O)OCC)C1C(=O)OCC(=O)NC(C)C` gave HCV NS3 hel inh -6.9, TAAR1 antagonist 60.0*, rCAG RNA binder -0.5, core dimer inh -6.5, TAAR1 agonist 15.8, TAAR1 nonsel count 22.7*, TAAR1 antag conf 45.4, Ga16 nonsel ag 7.5 and TAAR1 ag count 9.5.
CCc1nnc(NS(=O)(=O)c2ccc(NC(=S)NC(=O)c3ccncc3)cc2)s1 was read as HCV NS3 hel inh 0.9, TAAR1 antagonist -11.7, rCAG RNA binder 18.7, core dimer inh -4.3 and TAAR1 agonist -0.3.
`COc1ccc(CCNC(=O)c2cc(-c3ccccc3)c(N3CCOCC3)s2)cc1OC` gave TAAR1 antagonist 66.5*, rCAG RNA binder 5.8, core dimer inh 21.8, TAAR1 agonist 1.2, TAAR1 nonsel count 24.9*, TAAR1 antag conf 40.7, Ga16 nonsel ag 3.5 and TAAR1 ag count 0.6.
Screening COc1cc(NC(=O)[C@@H]2CCCN(S(=O)(=O)c3cccc4cccnc34)C2)cc(OC)c1OC returned TAAR1 antagonist 51.5*, rCAG RNA binder -4.2, core dimer inh -13.2, TAAR1 agonist 19.8, TAAR1 nonsel count 29.0*, TAAR1 antag conf 39.9, Ga16 nonsel ag 7.8 and TAAR1 ag count 5.5.
`Clc1ccc2nc(-c3cccc(Br)c3)c(Cc3ccccc3)n2c1` gave TAAR1 antagonist -13.3, rCAG RNA binder 31.2 and TAAR1 agonist -1.3.
For CC(C)CNc1cccc2c1S(=O)(=O)N(Cc1ccc(F)cc1)[C@@H](C)[C@H](c1ccccc1)O2 the results were TAAR1 antagonist -26.8, rCAG RNA binder 3.8 and TAAR1 agonist 2.7.
